Results as given in ChEMBL document CHEMBL1135544, “Design, synthesis, and biological activity of hybrid compounds between uramustine and DNA minor groove binder distamycin A” (J Med Chem, 2002).

Tested on: K562
Assay: In vitro antitumor activity against human chronic myeloid leukemia K562 cell line
Format: functional, cell-based
Summary of the method: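 K562 cells grown in RPMI 1640 with 10% fetal calf serum and 2 mM glutamine at 37 °C, 5% CO2. Exposed to drug for 1 h at 37 °C in the dark, then centrifuged and washed. Seeded at 10⁴ cells/well, 8 wells per sample, and cultured 4 days. MTT read at 550 nm. IC50 is the dose giving 50% of control OD, mean of at least three experiments.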

Row | Structure (SMILES) | IC50
1 | O=C(O)CCCCCCn1cc(N(CCCl)CCCl)c(=O)[nH]c1=O | > 100 µM
2 | O=C(O)CCCCCn1cc(N(CCCl)CCCl)c(=O)[nH]c1=O | > 100 µM
3 | O=C(O)CCCCn1cc(N(CCCl)CCCl)c(=O)[nH]c1=O | > 100 µM
4 | Cn1cc(NC(=O)c2cc(NC(=O)c3cc(NC=O)cn3C)cn2C)cc1C(=O)NCCC(=N)N | > 100 µM
5 | O=C(O)CCCn1cc(N(CCCl)CCCl)c(=O)[nH]c1=O | > 100 µM
6 | Cn1cc(NC(=O)c2cc(NC(=O)c3cc(NC(=O)CCCCn4cc(N(CCCl)CCCl)c(=O)[nH]c4=O)cn3C)cn2C)cc1C(=O)NCCC(=N)N | 0.11 µM
7 | Cn1cc(NC(=O)c2cc(NC(=O)c3cc(NC(=O)Cn4cc(N(CCCl)CCCl)c(=O)[nH]c4=O)cn3C)cn2C)cc1C(=O)NCCC(=N)N | 4.06 µM
8 | Cn1cc(NC(=O)c2cc(NC(=O)c3cc(NC(=O)CCn4cc(N(CCCl)CCCl)c(=O)[nH]c4=O)cn3C)cn2C)cc1C(=O)NCCC(=N)N | 2.54 µM
9 | Cn1cc(NC(=O)c2cc(NC(=O)c3cc(NC(=O)CCCn4cc(N(CCCl)CCCl)c(=O)[nH]c4=O)cn3C)cn2C)cc1C(=O)NCCC(=N)N | 7.26 µM
10 | Cn1cc(NC(=O)c2cc(NC(=O)c3cc(NC(=O)CCCCCn4cc(N(CCCl)CCCl)c(=O)[nH]c4=O)cn3C)cn2C)cc1C(=O)NCCC(=N)N | 0.14 µM
11 | Cn1cc(NC(=O)c2cc(NC(=O)c3cc(NC(=O)CCCCCCn4cc(N(CCCl)CCCl)c(=O)[nH]c4=O)cn3C)cn2C)cc1C(=O)NCCC(=N)N | 0.07 µM
12 | Oc1ncc(N(CCCl)CCCl)c(O)n1 [URACIL MUSTARD] | 5.1 µM
